From paper PMC5773961 (British Journal of Pharmacology, 2017)
≈ marks a conversion by molar mass, not a printed value. Where two headings read alike, the source gives them in different places.

How the values were obtained:
α6+/γ2− BZ site = α6+/γ2− BZ site (Rattus norvegicus, UniProt P18508+P30191); assay: Saturation binding of [3H]Ro15-4513 to rat cerebellar membranes; settings: presence of diazepam, rat cerebellum, n=3
[1] = tested on: αxβ3γ2 (x = 1–5) GABAA receptors; settings: non‐α6, αxβ3γ2 receptors; 10 μM; ref Varagic et al., 2013a; cited from earlier work
α6β3γ2 GABAA receptors = α6β3γ2 GABAA receptors (Rattus norvegicus, UniProt P30191+P63079); type: cell-based; settings: for modulation of GABA EC3–5 currents in screening of compounds 5–9, in words: 10 μM compound, comparable to compound 3
Method in brief: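 Oocytes (X. laevis, stage 5–6, defolliculated) received 2.5 ng of rat α6:β3:γ2 mRNA at 3:1:5, or γ2‐β3‐α6 triple plus β3‐α6 double concatemer cRNA at 1:1. Incubated ≥36 h at 18°C. TEVC at −60 mV, room temperature. Per-oocyte GABA EC3–5 co-applied with test compound(s) at various concentrations, 0.1% DMSO final. Hill fit for EC50. ≥3 oocytes from two batches.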

α5β3γ2 GABAA receptors = α5β3γ2 GABAA receptors (Rattus norvegicus, UniProt P19969+P63079); type: cell-based
Method in brief: (§1)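 Rat α and β3/γ2 subunit mRNA (2.5 ng total) injected into defolliculated stage 5–6 X. laevis oocytes. Ratio α:β3:γ2 was 1:1:5 for α1, α2, α3 and α5, and 3:1:5 for α4. Oocytes held ≥36 h at 18°C in NDE. TEVC was run at −60 mV at room temperature under 6 mL·min−1 NDE perfusion. Per-oocyte GABA EC3–5 co-applied with test compound in 0.1% DMSO final. ≥3 oocytes from two batches.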

[2] = Solubility limit in the assay buffer; type: physicochemical; settings: aqueous buffer
[3] = tested on: αxβ3γ2 (x = 1–6) GABAA receptors; type: cell-based, rat
α1β3γ2 GABAA receptors = α1β3γ2 GABAA receptors (Rattus norvegicus, UniProt P62813+P63079); type: cell-based; settings: for % modulation of GABA EC3–5 currents: 10 μM compound, control (GABA) = EC3–5
Method in brief: as §1

α1β3 receptors = α1β3 receptors (Rattus norvegicus, UniProt P62813+P63079); assay: Two-electrode voltage clamp, α1β3 versus α1β3γ2 receptors; type: cell-based; settings: independence from γ2 subunit
Method in brief: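 Two-electrode voltage clamp of rat subunit mRNA-injected X. laevis oocytes, ≥36 h at 18°C in NDE (pH 7.5) before recording. Held at −60 mV at room temperature under continuous NDE flow. GABA titrated per oocyte to EC3–5 and co-applied with test compound, 0.1% DMSO final.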

[4] = tested on: benzodiazepine (BZD) receptor; settings: ref Czernik et al., 1982; cited from earlier work
[5] = tested on: αxβ3γ2 (x = 1–5) GABAA receptors; type: cell-based, rat
Method in brief: as §1

[6] = α6β3γ2, 1 μM compound, control (GABA) = EC3–5

α6β3γ2 GABAA receptors, sequence (P30191 20-453): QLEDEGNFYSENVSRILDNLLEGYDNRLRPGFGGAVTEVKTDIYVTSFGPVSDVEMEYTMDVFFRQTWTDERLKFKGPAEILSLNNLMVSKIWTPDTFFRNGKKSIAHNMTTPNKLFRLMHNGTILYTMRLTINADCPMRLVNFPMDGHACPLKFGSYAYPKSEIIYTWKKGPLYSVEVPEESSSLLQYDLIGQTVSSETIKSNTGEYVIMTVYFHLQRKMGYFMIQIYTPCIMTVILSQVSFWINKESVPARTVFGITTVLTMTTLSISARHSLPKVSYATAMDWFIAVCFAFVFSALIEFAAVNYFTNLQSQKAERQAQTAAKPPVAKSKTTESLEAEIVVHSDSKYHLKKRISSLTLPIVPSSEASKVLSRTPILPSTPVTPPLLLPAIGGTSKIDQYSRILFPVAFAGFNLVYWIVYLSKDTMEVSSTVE
α6β3γ2 GABAA receptors, sequence (P63079 26-473): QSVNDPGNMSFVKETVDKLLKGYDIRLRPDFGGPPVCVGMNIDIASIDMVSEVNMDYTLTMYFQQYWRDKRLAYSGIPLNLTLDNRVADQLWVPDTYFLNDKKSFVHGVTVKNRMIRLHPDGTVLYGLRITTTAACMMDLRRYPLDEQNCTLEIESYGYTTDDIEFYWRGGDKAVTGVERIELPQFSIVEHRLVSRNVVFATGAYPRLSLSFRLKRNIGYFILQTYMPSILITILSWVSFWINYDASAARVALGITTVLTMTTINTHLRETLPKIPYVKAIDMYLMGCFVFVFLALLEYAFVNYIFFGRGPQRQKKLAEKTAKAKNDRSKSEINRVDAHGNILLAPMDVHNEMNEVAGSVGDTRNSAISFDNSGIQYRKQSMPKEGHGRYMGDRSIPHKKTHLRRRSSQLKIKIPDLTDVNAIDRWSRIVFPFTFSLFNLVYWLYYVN
α6β3γ2 GABAA receptors, sequence (P18508 39-466 partner): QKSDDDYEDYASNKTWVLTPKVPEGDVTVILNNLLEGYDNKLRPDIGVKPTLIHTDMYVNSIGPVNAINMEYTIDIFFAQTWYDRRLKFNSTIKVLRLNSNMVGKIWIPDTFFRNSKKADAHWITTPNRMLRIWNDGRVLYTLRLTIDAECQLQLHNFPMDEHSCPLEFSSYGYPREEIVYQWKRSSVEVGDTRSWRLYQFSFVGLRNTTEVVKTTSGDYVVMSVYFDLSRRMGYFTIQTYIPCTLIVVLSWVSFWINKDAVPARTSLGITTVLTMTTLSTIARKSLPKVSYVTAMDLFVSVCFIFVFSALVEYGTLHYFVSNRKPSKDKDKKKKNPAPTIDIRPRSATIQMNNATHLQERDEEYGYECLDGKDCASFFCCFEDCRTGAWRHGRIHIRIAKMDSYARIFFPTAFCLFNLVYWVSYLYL
α1β3γ2 GABAA receptors, sequence (P62813 28-455): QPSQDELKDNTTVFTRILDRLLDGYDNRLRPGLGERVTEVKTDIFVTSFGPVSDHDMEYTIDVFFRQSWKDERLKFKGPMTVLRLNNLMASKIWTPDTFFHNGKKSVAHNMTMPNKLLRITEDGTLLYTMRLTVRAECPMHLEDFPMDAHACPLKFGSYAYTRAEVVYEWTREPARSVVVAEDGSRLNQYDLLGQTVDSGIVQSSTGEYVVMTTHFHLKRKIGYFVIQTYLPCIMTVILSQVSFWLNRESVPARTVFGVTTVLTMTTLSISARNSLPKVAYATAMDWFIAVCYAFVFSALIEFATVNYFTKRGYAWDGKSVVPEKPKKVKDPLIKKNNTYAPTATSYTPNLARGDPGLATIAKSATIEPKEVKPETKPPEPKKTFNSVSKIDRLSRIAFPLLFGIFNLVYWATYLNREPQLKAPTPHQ
α1β3γ2 GABAA receptors, sequence (P63079 26-473): as the sequence (P63079 26-473) above
α1β3γ2 GABAA receptors, sequence (P18508 39-466 partner): as the sequence (P18508 39-466 partner) above
α1β3 receptors, sequence (P62813 28-455): as the sequence (P62813 28-455) above
α1β3 receptors, sequence (P63079 26-473): as the sequence (P63079 26-473) above
α6+/γ2− BZ site, sequence (P30191 20-453): as the sequence (P30191 20-453) above
α6+/γ2− BZ site, sequence (P18508 39-466): as the sequence (P18508 39-466 partner) above
α5β3γ2 GABAA receptors, sequence (P19969 32-464 limits assumed): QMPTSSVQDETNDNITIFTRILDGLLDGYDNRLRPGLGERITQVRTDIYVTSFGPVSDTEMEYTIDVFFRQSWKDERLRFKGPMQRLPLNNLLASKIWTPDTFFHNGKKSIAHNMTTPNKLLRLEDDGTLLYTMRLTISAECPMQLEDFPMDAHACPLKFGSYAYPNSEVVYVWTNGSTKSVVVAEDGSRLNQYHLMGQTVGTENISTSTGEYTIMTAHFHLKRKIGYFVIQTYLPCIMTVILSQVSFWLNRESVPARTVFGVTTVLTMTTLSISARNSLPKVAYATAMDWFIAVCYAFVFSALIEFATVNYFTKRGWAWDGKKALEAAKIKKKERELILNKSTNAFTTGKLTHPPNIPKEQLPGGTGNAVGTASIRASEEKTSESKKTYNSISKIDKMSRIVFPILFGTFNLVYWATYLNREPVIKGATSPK
α5β3γ2 GABAA receptors, sequence (P63079 26-473): as the sequence (P63079 26-473) above
α5β3γ2 GABAA receptors, sequence (P18508 39-466 partner): as the sequence (P18508 39-466 partner) above

CCOC(=O)c1ncn2c1CN(C)C(=O)c1cc(N=[N+]=[N-])ccc1-2 [[3H]Ro15-4513]
Kd (α6+/γ2− BZ site): 0.0014 ± 0.0001 µM

COc1ccc(-n2nc3c4ccc(OC)cc4[nH]cc-3c2=O)cc1 [PZ‐II‐029]
residual modulatory activity, % of control GABA currents [1]: roughly 200%

COc1ccccc1-n1nc2c3cc(Cl)ccc3[nH]cc-2c1=O [Compound 4, 8‐chloro‐2‐(2‐methoxyphenyl)‐2H,3H,5H‐pyrazolo[4,3‐c]quinolin‐3‐one]
effect on modulation elicited by compound 3 (3 μM) (α6β3γ2 GABAA receptors; α6β3γ2, co-application up to 30 μM): unable to abolish the modulatory effect
modulatory activity (α5β3γ2 GABAA receptors): weak negative modulatory activity
solubility [2]: 30 µM (≈ 9.77 µg/mL)
positive allosteric modulation (PAM) activity [3]: abolished any positive allosteric modulation (PAM) activity

Nc1cccc(-n2nc3c4cc(Cl)ccc4[nH]cc-3c2=O)c1 [Compound 8, 2‐(3‐aminophenyl)‐8‐chloro‐2H,3H,5H‐pyrazolo[4,3‐c]quinolin‐3‐one]
modulation of GABA EC3–5 currents in screening of compounds 5–9, in words (α6β3γ2 GABAA receptors; α6β3γ2): strongest modulation

O=C(O)c1cccc(-n2nc3c4cc(Cl)ccc4[nH]cc-3c2=O)c1 [Compound 9, 3‐(8‐chloro‐3‐oxo‐2H,3H,5H‐pyrazolo[4,3‐c]quinolin‐2‐yl)benzoic acid]
% modulation of GABA EC3–5 currents (α6β3γ2 GABAA receptors; [6]): more than 150%
modulation of GABA EC3–5 currents in screening of compounds 5–9, in words (α6β3γ2 GABAA receptors; α6β3γ2): strongest modulation
type of modulation (α1β3γ2 GABAA receptors): negative allosteric modulation
% modulation of GABA EC3–5 currents (α1β3γ2 GABAA receptors): 17.9 ± 7.4%
modulatory effects in α1β3γ2 and α1β3 (α1β3 receptors): overlapping

Cc1cccc(-n2nc3c4cc(Cl)ccc4[nH]cc-3c2=O)c1 [Compound 5, 8‐chloro‐2‐(3‐methylphenyl)‐2H,3H,5H‐pyrazolo‐[4,3‐c]quinolin‐3‐one]
% modulation of GABA EC3–5 currents (α6β3γ2 GABAA receptors; [6]): more than 150%
modulation of GABA EC3–5 currents in screening of compounds 5–9, in words (α6β3γ2 GABAA receptors; α6β3γ2): strongest modulation
% modulation of GABA EC3–5 currents (α1β3γ2 GABAA receptors): 210.7 ± 17%
modulatory effects in α1β3γ2 and α1β3 (α1β3 receptors): overlapping

O=C1C2C=Nc3ccccc3C2=NN1c1ccccc1 (stereo not shown) [CGS8216]
concentrations displacing [3H]‐flunitrazepam and [3H]‐diazepam binding [4]: subnanomolar

COc1cccc(-n2nc3c4cc(Cl)ccc4[nH]cc-3c2=O)c1 [Compound 3, 8‐chloro‐2‐(3‐methoxyphenyl)‐2H,3H,5H‐pyrazolo[4,3‐c]quinolin‐3‐one]
EC50 (α6β3γ2 GABAA receptors): 3.1 µM
% modulation of GABA EC3–5 currents (α6β3γ2 GABAA receptors; α6β3γ2, 10 μM compound concentration, control GABA EC3–5 = 100%): around 300%
type of modulation (α1β3γ2 GABAA receptors): null (silent) modulator
effect on positive GABA current modulation by compound 2 (1 μM) (α1β3γ2 GABAA receptors; co-application of 10 and 30 μM): reduced the modulatory effect of compound 2
modulatory activity [5]: completely abolished
